The record followed here is ChEMBL document CHEMBL1155950, “Novel amidino-substituted thienyl- and furylvinylbenzimidazole: derivatives and their photochemical conversion into corresponding diazacyclopenta[c]fluorenes. synthesis, interactions with DNA and RNA, and antitumor evaluation. 4” (J Med Chem, 2008).

The species entered for assay [1] is Bos taurus. In words: Inhibition of calf thymus topoisomerase 1 assessed as induction of supercoiled plasmid pCI DNA nicking at 10 uM after 30 mins by gel electrophoresis. The method in brief:
(§1)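 Calf thymus topoisomerase I (8 U) with 0.8 µg negatively supercoiled pCI plasmid in relaxation buffer (10 mM Tris-HCl pH 7.5, 175 mM KCl, 5 mM MgCl2, 0.1 mM EDTA, 2.5% glycerol), ± test agent, 37 °C for 30 min. Stopped with SDS, then proteinase K digestion and phenol/chloroform/isoamyl alcohol extraction. Split onto 1% agarose gels with or without 0.5 µg/mL ethidium bromide. Nicked, relaxed and supercoiled bands viewed under UV.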

Assay [2] is filed under the species Bos taurus. As to the kind of experiment: Inhibition of calf thymus topoisomerase 1-mediated supercoiled plasmid pCI DNA relaxation activity at 10 uM after 30 mins by gel electrophoresis. The essentials: as §1
Another assay deals with SW-620. In words: Antiproliferative activity against human SW620 cells after 72 hrs by MTT assay. The class given is functional, cell-based. Conditions: SW-620, 72 h. The essentials: (§2)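 Monolayer cultures in DMEM with 10% FBS, 2 mM L-glutamine, penicillin and streptomycin, at 37 °C in 5% CO2. Seeded at 1 × 10⁴ to 3 × 10⁴ cells/mL on day 0. Compounds added at 10^-8 to 10^-4 M, then 72 h. MTT read-out, quadruplicate in three experiments, with a solvent control. IC50 by linear regression of percent growth around 50%.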

The next assay concerns MCF7. In words: Antiproliferative activity against human MCF7 cells after 72 hrs by MTT assay. The class given is functional, cell-based. Conditions: MCF7, 72 h. The essentials: as §2
Assay [3] in a line: Antiproliferative activity against human WI38 cells after 72 hrs by MTT assay. The class given is cell-based. As to conditions: WI-38, 72 h.
A further assay concerns HEp-2. As to the kind of experiment: Antiproliferative activity against human Hep2 cells after 72 hrs by MTT assay. The class given is functional, cell-based. As to conditions: HEp-2, 72 h. The method in brief: as §2
Assay [4] relates to MIA PaCa-2. As to the kind of experiment: Antiproliferative activity against human MiaPaCa2 cells after 72 hrs by MTT assay. Conditions: MIA PaCa-2, 72 h. The class given is functional, cell-based. The method in brief: as §2
For assay [5], the system named is HeLa. As to the kind of experiment: Antiproliferative activity against human HeLa cells after 72 hrs by MTT assay. The class given is functional, cell-based. The essentials:
as §2

Assay [6] is filed under the species Bos taurus. In words: Inhibition of calf thymus topoisomerase 1 assessed as induction of supercoiled plasmid pCI DNA nicking at 100 uM after 30 mins by gel electrophoresis. The method in brief: as §1
In assay [7] the test system is MIA PaCa-2. As to the kind of experiment: Cell cycle arrest in human MiaPaCa2 cells assessed as accumulation at G2/M phase at 10 uM after 72 hrs by flow cytometry. The class given is functional. The essentials:
(§3)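 2 × 10⁵ cells per well, compound (10 µM) added after 24 h, then 24, 48 or 72 h. Floating and attached cells pooled, fixed in 70% ethanol and kept at −20 °C. Stained with PI 1 µg/mL plus RNase A 0.2 µg/µL. 20 000 events by flow cytometry, phase percentages from DNA histograms. Duplicates, repeated at least twice.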

Assay [8] has as its system MIA PaCa-2. In words: Cell cycle arrest in human MiaPaCa2 cells assessed as accumulation at S phase at 10 uM after 48 hrs by flow cytometry. The class given is functional. The method in brief:
as §3

The subject of assay [9] is MIA PaCa-2. As to the kind of experiment: Cell cycle arrest in human MiaPaCa2 cells assessed as accumulation at G1/G0 phase at 10 uM after 48 hrs by flow cytometry. The class given is functional. The method in brief: as §3
The nature of assay [10]: Binding affinity to polyA-polyU double stranded RNA at pH 7.0 by fluorimetric titration. The method in brief:
(§4)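 Polynucleotide, given as phosphate concentration, added in portions to the compound in Na cacodylate buffer pH 7.0, I = 0.05 mol dm^-3, with polynucleotide in high excess. Emission recorded 350–550 nm, absorbance below 0.05 at excitation. Ks and n from nonlinear least-squares Scatchard fits. log K recalculated at fixed n = 0.2.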

Assay [11] concerns DNA. In words: Binding affinity to calf thymus DNA at 0.1 of [compound]/[calf thymus DNA] at pH 7.0 by thermal denaturation assay. Conditions: Bos taurus. The class given is nucleic-acid assay. The essentials:
(§5)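 Absorbance at 260 nm followed against temperature for free polynucleotide and complexes, in Na cacodylate buffer pH 7.0, I = 0.05 mol dm^-3. Ligand absorbance subtracted and curves normalized. Tm taken from the first-derivative maximum or by tangent method. ΔTm = Tm(complex) − Tm(free), average of at least two runs, error ±0.5 °C.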

Assay [12] has as its system MIA PaCa-2. As to the kind of experiment: Cell cycle arrest in human MiaPaCa2 cells assessed as accumulation at sub G1 phase at 10 uM after 24 hrs by flow cytometry. The class given is functional. The method in brief: as §3
The nature of assay [13]: Binding affinity to polyG-polyC double stranded RNA at pH 7.0 by fluorimetric titration. The essentials: as §4
The species entered for assay [14] is Bos taurus. As to the kind of experiment: Inhibition of calf thymus topoisomerase 1-mediated supercoiled plasmid pCI DNA relaxation activity at 200 uM after 30 mins by gel electrophoresis. The essentials:
(§6)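 Calf thymus topoisomerase I (8 U) with 0.8 µg supercoiled pCI in Tris-HCl pH 7.5 buffer with 175 mM KCl, 5 mM MgCl2, 0.1 mM EDTA and 2.5% glycerol, 37 °C for 30 min. Stopped with SDS, then proteinase K at 37 °C for 15 min and phenol/chloroform extraction. Run on 1% agarose with or without 0.5 µg/mL EtBr and viewed under UV.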

Assay [15] has as its system DNA. In words: Binding affinity to calf thymus DNA at 0.3 of [compound]/[calf thymus DNA] at pH 7.0 by thermal denaturation assay. The class given is nucleic-acid assay. Conditions: Bos taurus. The method in brief: as §5
The next assay has as its system Nucleic Acid. In words: Binding affinity to polyA-polyU double stranded RNA at 0.3 of [compound]/[double stranded polynucleotide] at pH 7.0 by thermal denaturation assay. The class given is nucleic-acid assay. The essentials:
as §5

The subject of assay [16] is MIA PaCa-2. As to the kind of experiment: Cell cycle arrest in human MiaPaCa2 cells assessed as accumulation at S phase at 10 uM after 72 hrs by flow cytometry. The class given is functional. The essentials:
as §3

The subject of assay [17] is DNA. In words: Binding affinity to calf thymus DNA at pH 7.0 by fluorimetric titration. The class given is nucleic-acid assay. Conditions: Bos taurus. The method in brief: as §4
For assay [18], the system named is MIA PaCa-2. As to the kind of experiment: Cell cycle arrest in human MiaPaCa2 cells assessed as accumulation at G1/G0 phase at 10 uM after 72 hrs by flow cytometry. The class given is functional. The essentials: as §3
Assay [19] has as its system MIA PaCa-2. In words: Cell cycle arrest in human MiaPaCa2 cells assessed as accumulation at S phase at 10 uM after 24 hrs by flow cytometry. The class given is functional. The essentials: as §3
In assay [20] the test system is HeLa. In words: Induction of apoptosis in human HeLa cells at 10 uM after 72 hrs by annexin V assay. The class given is functional. The essentials:
(§7)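 2 × 10⁴ cells per well, compounds added after 24 h, exposure 72 h. Floating and attached cells collected, washed and stained with annexin-V-fluorescein plus PI in Hepes buffer, then counted by fluorescence microscopy. Annexin-V-positive cells scored apoptotic, annexin-V/PI-positive scored necrotic. Apoptotic percentage taken relative to total cells.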

In assay [21] the test system is MIA PaCa-2. In words: Cell cycle arrest in human MiaPaCa2 cells assessed as accumulation at G2/M phase at 10 uM after 48 hrs by flow cytometry. The class given is functional. The method in brief: as §3
Assay [22] relates to DNA. As to the kind of experiment: Binding affinity to calf thymus DNA at 0.2 of [compound]/[calf thymus DNA] at pH 7.0 by thermal denaturation assay. The class given is nucleic-acid assay. As to conditions: Bos taurus. The method in brief: as §5
In assay [23] the test system is MIA PaCa-2. As to the kind of experiment: Induction of apoptosis in human MiaPaCa2 cells at 10 uM after 72 hrs by annexin V assay. The class given is functional. The essentials: as §7
Assay [24] deals with HeLa. As to the kind of experiment: Induction of apoptosis in human HeLa cells at 5 uM after 72 hrs by annexin V assay. The class given is functional. The method in brief: as §7
Assay [25] has as its system MIA PaCa-2. In words: Cell cycle arrest in human MiaPaCa2 cells assessed as accumulation at G2/M phase at 10 uM after 24 hrs by flow cytometry. The class given is functional. The method in brief:
as §3

The species named for assay [26] is Bos taurus. As to the kind of experiment: Inhibition of calf thymus topoisomerase 1 assessed as induction of supercoiled plasmid pCI DNA nicking at 200 uM after 30 mins by gel electrophoresis. The essentials: as §6
In assay [27] the test system is MIA PaCa-2. In words: Cell cycle arrest in human MiaPaCa2 cells assessed as accumulation at G1/G0 phase at 10 uM after 24 hrs by flow cytometry. The class given is functional. The method in brief: as §3
Assay [28] relates to MIA PaCa-2. In words: Cell cycle arrest in human MiaPaCa2 cells assessed as accumulation at sub G1 phase at 10 uM after 72 hrs by flow cytometry. The class given is functional. The method in brief: as §3
The test system of assay [29] is MIA PaCa-2. In words: Induction of apoptosis in human MiaPaCa2 cells at 5 uM after 72 hrs by annexin V assay. The class given is functional. The method in brief: as §7
The subject of assay [30] is MIA PaCa-2. In words: Cell cycle arrest in human MiaPaCa2 cells assessed as accumulation at sub G1 phase at 10 uM after 48 hrs by flow cytometry. The class given is functional. The essentials: as §3

Active and inactive are the calls of the source. The rule behind the calls is not given here.

On to `CC[n+]1c(-c2ccccc2)c2cc(N)ccc2c2ccc(N)cc21`, for which the result in the assay filed under Bos taurus [1] was inactive. The outcome in the assay filed under Bos taurus [2] was Active.

In the case of `C(=C\c1ccco1)/c1nc2ccc(C3=NCCN3)cc2[nH]1`, the IC50 with SW-620 is 50 µM; in the assay on MCF7, 9 µM; in assay [3], more than 100 µM; with HEp-2 it was 67 µM; in the assay with MIA PaCa-2 [4], 51 µM; with HeLa [5], 10 µM.

In the case of `CC[C@@]1(O)C(=O)OCc2c1cc1n(c2=O)Cc2cc3ccccc3nc2-1`, in the assay filed under Bos taurus [6], the outcome was Active.

As for `N=C(N)c1ccc2nc(/C=C/c3ccco3)[nH]c2c1`, the concentration for half-maximal inhibition (IC50) in the assay on SW-620 is 16 µM; in the assay on MCF7, 12 µM; in [3], more than 100 µM; in the assay with HEp-2, 19 µM; in the assay on MIA PaCa-2 [4], more than 100 µM; with HeLa [5], 4 µM.

Take `C(=C\c1cccs1)/c1nc2ccc(C3=NCCN3)cc2[nH]1.Cl`: the Activity came to 19% in the assay with MIA PaCa-2 [7]; 31% with MIA PaCa-2 [8]; 49% with MIA PaCa-2 [9]; 1% in the assay on MIA PaCa-2 [12]; 26% with MIA PaCa-2 [16]; 55% in the assay with MIA PaCa-2 [18]. Further, the Activity in the assay with MIA PaCa-2 [19] is 42%; in the assay on HeLa [20], 14%; with MIA PaCa-2 [21] it was 20%; with MIA PaCa-2 [23], 4%; with HeLa [24] it was 8%; in the assay on MIA PaCa-2 [25], 19%. Moreover, the Activity is on record as 39% in the assay with MIA PaCa-2 [27], 3% in the assay with MIA PaCa-2 [28], 2% with MIA PaCa-2 [29] and 1% with MIA PaCa-2 [30]. The IC50 in the assay on SW-620 worked out at 11 µM; in the assay on MCF7, 3 µM; in [3], 29 µM; in the assay with HEp-2, 11 µM; with MIA PaCa-2 [4] it was 10 µM; in the assay on HeLa [5] it was 5 µM. For the same molecule, the log K in [10] stood at 5.8; in [13], 5.6; in the assay on DNA [17], 5. In addition, the ΔTm in the assay with DNA [11] stood at 1.3 °C; in the assay on DNA [15] it was 1.4 °C; in the assay with Nucleic Acid, 2.2 °C; in the assay with DNA [22], 1.3 °C. In addition, the result in the assay filed under Bos taurus [14] and in the assay filed under Bos taurus [26] was Active.

`N=C(NC1CCCCC1)c1ccc2nc(/C=C/c3ccco3)[nH]c2c1`: the half-inhibitory concentration (IC50) with SW-620 is more than 100 µM; with MCF7, 19 µM; in assay [3], more than 100 µM; in the assay on HEp-2, 65 µM; in the assay with MIA PaCa-2 [4], 78 µM; in the assay with HeLa [5], 6 µM. In addition, the ΔTm with DNA [11] amounted to 1 °C; in the assay on DNA [15], 1.5 °C; in the assay with Nucleic Acid, 1.6 °C; in the assay with DNA [22] it was 1.6 °C. This molecule came in with a log K in the assay with DNA [17] of 5.2.
